In ChEMBL document CHEMBL1156266, “Antisense oligonucleotides containing conformationally constrained 2',4'-(N-methoxy)aminomethylene and 2',4'-aminooxymethylene and 2'-O,4'-C-aminomethylene bridged nucleoside analogues show improved potency in animal models” (J Med Chem, 2010):

Experiments:
Mus musculus [1] = assay: Toxicity in BALB/c mouse assessed as increase in liver weight at 0.5 to 14.6 mg/kg, ip administered twice a week for 3 weeks measured after 72 hrs of last dose; type: organism-based; parameters: dose 0.5-14.6 mg/kg, route intraperitoneal; details: in vivo
Procedure, shortened: (§1)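 Male Balb/c mice, ip ASO in PBS twice weekly for 3 weeks at four dose levels. Body weight recorded before each dose. Killed 3 days after last dose. Organ weights normalized to body weight, expressed relative to the saline-treated group.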

Mus musculus [2] = assay: Toxicity in BALB/c mouse assessed as effect on body weight at 0.5 to 14.6 mg/kg, ip administered twice a week for 3 weeks measured after 72 hrs of last dose; type: organism-based; parameters: dose 0.5-14.6 mg/kg, route intraperitoneal; details: in vivo; procedure, shortened: as §1
Mus musculus [3] = assay: Reduction in PTEN mRNA expression in ip dosed BALB/c mouse liver administered twice a week for 3 weeks measured after 72 hrs of last dose by RT-PCR analysis; type: functional
Procedure, shortened: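 Male Balb/c mice, 6-week-old, ASO in PBS ip twice weekly for 3 weeks, four dose levels. Killed 72 h after last dose. Liver homogenized in guanidine isothiocyanate buffer, RNA column-purified. PTEN RNA by fluorescence qRT-PCR, normalized to cyclophilin A. Errors are SD.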

[4] = Reduction in PTEN mRNA expression in mouse bEND.3 cells after 24 hrs by qRT-PCR analysis; type: functional, cell-based; details: for IC50: BEND3, 24 h
Procedure, shortened: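 bEnd.3 cells in DMEM/10% FBS, seeded at 1 × 10^4 cells/well the day before. Transfected 4 h at 37 °C with Lipofectin 3 μg/mL in OptiMEM, eight 1:2 dilutions (40 nM to 312.5 pM), then refed with complete medium for 24 h. PTEN RNA by qRT-PCR, normalized to cyclophilin A, as % untreated control. Triplicate plates. IC50 from sigmoidal fit, top 100%, bottom 0%.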

Liver = assay: Drug level in BALB/c mouse liver assessed per gram of tissue at 37 mg/kg, ip administered once a week for 3 weeks measured after 72 hrs of last dose; type: ADME, organism-based; parameters: dose 37 mg/kg, route intraperitoneal; details: in vivo
Mus musculus [5] = assay: Hepatotoxicity in BALB/c mouse assessed as increase in liver ALT level at 0.5 to 14.6 mg/kg, ip administered twice a week for 3 weeks measured after 72 hrs of last dose; type: toxicity, organism-based; parameters: dose 0.5-14.6 mg/kg, route intraperitoneal; details: in vivo
Procedure, shortened: (§2)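 Male 6-week-old Balb/c mice dosed ip in PBS twice weekly for 3 weeks: 0.7–23 mg/kg (four levels) or 0.5–14.6/14.8 mg/kg. Killed 72 h after final dose. Plasma from cardiac-puncture blood, ALT on clinical bioanalyzer. Errors are SD.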

Nucleic Acid = assay: Binding affinity to mouse PTEN mRNA assessed as melting temperature at 4 uM by thermal denaturation assay; type: nucleic-acid assay
Procedure, shortened: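 Duplex with complementary length-matched RNA; UV absorbance versus temperature curves in 100 mM Na+, 10 mM phosphate, 0.1 mM EDTA, 4 μM each strand. Tm is the average of two experiments.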

Mus musculus [6] = assay: Hepatotoxicity in BALB/c mouse assessed as liver ALT level at 0.7 to 23 mg/kg, ip administered twice a week for 3 weeks measured after 72 hrs of last dose; type: toxicity, organism-based; parameters: dose 0.7-23 mg/kg, route intraperitoneal; details: in vivo; procedure, shortened: as §2
Mus musculus [7] = assay: Toxicity in BALB/c mouse assessed as effect on liver weight at 0.7 to 23 mg/kg, ip administered twice a week for 3 weeks measured after 72 hrs of last dose; type: organism-based; parameters: dose 0.7-23 mg/kg, route intraperitoneal; details: in vivo; procedure, shortened: as §1
Mus musculus [8] = assay: Toxicity in BALB/c mouse assessed as effect on kidney weight at 0.7 to 23 mg/kg, ip administered twice a week for 3 weeks measured after 72 hrs of last dose; type: organism-based; parameters: dose 0.7-23 mg/kg, route intraperitoneal; details: in vivo; procedure, shortened: as §1
Mus musculus [9] = assay: Toxicity in BALB/c mouse assessed as effect on body weight at 0.7 to 23 mg/kg, ip administered twice a week for 3 weeks measured after 72 hrs of last dose; type: organism-based; parameters: dose 0.7-23 mg/kg, route intraperitoneal; details: in vivo; procedure, shortened: as §1

| IC50 [4] | Drug uptake (Liver) | Tm (Nucleic Acid) | SMILES | Activity (Mus musculus [1]) | Activity (Mus musculus [2]) | ED50 (Mus musculus [3]) | Activity (Mus musculus [5]) | Activity [4] | Activity (Mus musculus [6]) | Activity (Mus musculus [7]) | Activity (Mus musculus [8]) | Activity (Mus musculus [9]) |
| --- | --- | --- | --- | --- | --- | --- | --- | --- | --- | --- | --- | --- |
| 1.3 nM | 30 µg/g |  | Cc1cn([C@@H]2O[C@]3(CO)CO[C@@H]2[C@@H]3OP(O)(=S)OC[C@]23CC([C@H](n4cc(C)c(=O)[nH]c4=O)O2)[C@@H]3OP(O)(=S)OC[C@H]2O[C@@H](n3cc(C)c(=O)[nH]c3=O)C[C@@H]2OP(O)(=S)OC[C@H]2O[C@@H](n3cnc4c(N)ncnc43)[C@H](O)[C@@H]2OP(O)(=S)OC[C@H]2O[C@@H](n3cnc4c(=O)[nH]c(N)nc43)[C@H](O)[C@@H]2OP(O)(=S)OC[C@H]2O[C@@H](n3ccc(N)nc3=O)[C@H](O)[C@@H]2OP(O)(=S)OC[C@H]2O[C@@H](n3cnc4c(N)ncnc43)[C@H](O)[C@@H]2OP(O)(=S)OC[C@H]2O[C@@H](n3ccc(N)nc3=O)[C@H](O)[C@@H]2OP(O)(=S)OC[C@H]2O[C@@H](n3cc(C)c(=O)[nH]c3=O)C[C@@H]2OP(O)(=S)OC[C@H]2O[C@@H](n3cnc4c(=O)[nH]c(N)nc43)[C@H](O)[C@@H]2OP(O)(=S)OC[C@H]2O[C@@H](n3cnc4c(=O)[nH]c(N)nc43)[C@H](O)[C@@H]2OP(O)(=S)OC[C@H]2O[C@@H](n3ccc(N)nc3=O)[C@H](O)[C@@H]2OP(O)(=S)OC[C@]23CO[C@@H]([C@H](n4cc(C)c(N)nc4=O)O2)[C@@H]3OP(O)(=S)OC[C@]23CC([C@H](n4cc(C)c(=O)[nH]c4=O)O2)[C@@H]3O)c(=O)nc1N (some centres undefined) | Toxic | Toxic | 3 mg/kg | Toxic |  |  |  |  |  |
| 1 nM |  | 67.9 °C | COCCO[C@@H]1[C@H](OP(O)(=S)OC[C@H]2O[C@@H](n3cc(C)c(=O)[nH]c3=O)C[C@@H]2OP(O)(=S)OC[C@H]2O[C@@H](n3cnc4c(=O)[nH]c(N)nc43)[C@H](OCCOC)[C@@H]2OP(O)(=S)OC[C@H]2O[C@@H](n3cc(C)c(N)nc3=O)[C@H](OCCOC)[C@@H]2OP(O)(=S)OC[C@H]2O[C@@H](n3cc(C)c(=O)[nH]c3=O)C[C@@H]2OP(O)(=S)OC[C@H]2O[C@@H](n3cnc4c(N)ncnc43)[C@H](O)[C@@H]2OP(O)(=S)OC[C@H]2O[C@@H](n3cnc4c(=O)[nH]c(N)nc43)[C@H](O)[C@@H]2OP(O)(=S)OC[C@H]2O[C@@H](n3cc(C)c(N)nc3=O)C[C@@H]2OP(O)(=S)OC[C@H]2O[C@@H](n3cc(C)c(N)nc3=O)C[C@@H]2OP(O)(=S)OC[C@H]2O[C@@H](n3cc(C)c(=O)[nH]c3=O)C[C@@H]2OP(O)(=S)OC[C@H]2O[C@@H](n3cc(C)c(N)nc3=O)C[C@@H]2OP(O)(=S)OC[C@H]2O[C@@H](n3cc(C)c(=O)[nH]c3=O)C[C@@H]2OP(O)(=S)OC[C@H]2O[C@@H](n3cnc4c(=O)[nH]c(N)nc43)[C@H](O)[C@@H]2OP(O)(=S)OC[C@H]2O[C@@H](n3cnc4c(=O)[nH]c(N)nc43)[C@H](O)[C@@H]2OP(O)(=S)OC[C@H]2O[C@@H](n3cnc4c(N)ncnc43)[C@H](O)[C@@H]2OP(O)(=S)OC[C@H]2O[C@@H](n3cc(C)c(=O)[nH]c3=O)C[C@@H]2OP(O)(=S)OC[C@H]2O[C@@H](n3cc(C)c(=O)[nH]c3=O)C[C@@H]2OP(O)(=S)OC[C@H]2O[C@@H](n3cc(C)c(=O)[nH]c3=O)C[C@@H]2OP(O)(=S)OC[C@H]2O[C@@H](n3cnc4c(=O)[nH]c(N)nc43)[C@H](OCCOC)[C@@H]2OP(O)(=S)OC[C@H]2O[C@@H](n3cnc4c(N)ncnc43)[C@H](OCCOC)[C@@H]2O)[C@@H](CO)O[C@H]1n1cc(C)c(N)nc1=O (some centres undefined) |  |  | 10 mg/kg |  | Dose-dependent effect | Non-toxic | Non-toxic | Non-toxic | Non-toxic |
